Data set [1] is described as follows: Cell viability. Type of data set: cell-based. Particulars: human, HUVEC cells. Summed up: (§1)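 Caco-2 and Vero cells were grown in DMEM with 10% FBS, and HUVEC in DMEM-F12 with 10% FBS, at 37 °C and 5% CO₂. Cells were seeded at 5.000 per well 24 h before treatment. Test compound was diluted from a 100 mM DMSO stock into 1% FBS medium at 1, 10, 30, 50, 100 and 150 µM. Controls were 10% DMSO and medium alone. At 24, 48 and 72 h, cells got resazurin (0.5 mg mL⁻¹ solution) for 4 h, read at ex 560/em 590 nm. IC50 was from curve fitting.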

Data set [2] is described as follows: Cell viability. It is filed as cell-based. To be noted: African green monkey, Vero cells. Summed up: as §1
The conditions of data set [3]: SO + additive at 200 ppm. Summed up: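 Thermogravimetry of sunflower oil with 200 ppm test compound: about 10 mg oil in a Pt crucible was heated from ambient to 700 °C at 5 °C min⁻¹ in air (60 mL min⁻¹), with N₂ purge on the balance. Onset temperature and temperatures at 5, 10 and 50% mass loss came from TG/DTG curves and were compared with unsupplemented oil.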
A short description of data set [4]: Schaal Oven Test, TBARS, sunflower oil. To be noted: 60 °C, over 12 days. Summed up: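 Schaal oven test (AOCS Cg5-97): supplemented olive or sunflower oil was held at 60 ± 5 °C in the dark for 12 days, sampled every 3 days. TBARS: oil was mixed with TBA/TCA/HCl and centrifuged. Supernatant was heated 90 °C for 15 min and read at 535 nm against an MDA curve (nmol MDA per mL oil). n = 3, compared with unsupplemented oil.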

The nature of data set [5]: DPPH˙ scavenging activity. Particulars: 30 min, 515 nm; tested 10–100 µg mL^−1. Summed up: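 Test compound (10–100 µg mL⁻¹) or 80% methanol control was mixed 1:2 (v/v) with DPPH solution, shaken, and kept 30 min at room temperature in the dark. Absorbance was read at 515 nm. Scavenging % = 100 × (1 − A sample/A DPPH blank). Ferulic and syringic acids served as references. Run in triplicate.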

The nature of the next data set: Lipoperoxidation. Particulars: SO + additive 200 ppm, 220 °C. Summed up: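 Sunflower oil with 200 ppm test compound was heated on a hot plate at 25, 100, 180 and 220 °C for 30 min (ramp 2 °C min⁻¹). Oil (0.5 mL) was vortexed with TBA/TCA/HCl and centrifuged 3500 rpm for 5 min. Supernatant was heated 90 °C for 15 min and read at 535 nm against an MDA curve, as nmol MDA per mL oil. Unsupplemented oil was the control. Run in triplicate.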

A short description of data set [6]: Cell viability. To be noted: human, Caco-2 cells. It is filed as cell-based. Summed up:
as §1

For the molecule `CCCCCOc1c(OC)cc(C(=O)O)cc1OC` [Compound 5c, 3,5-Dimethoxy-4-(pentyloxy)benzoic acid], in “Cell viability [1]”, the half-maximal inhibitory concentration (IC50) at 24 h was above 100 µM, the IC50 at 48 h is above 100 µM and the IC50 at 72 h is above 100 µM. In addition, in the data set “Cell viability [2]”, the IC50 at 24 h was above 100 µM, the IC50 at 48 h was above 100 µM and the IC50 at 72 h is above 100 µM. Moreover, in data set [3], the “Increase of onset temperature of mass loss (Tonset) in comparison with SO” value came out at 37 °C. Moreover, in data set [3] (TGA in air), the “T 5 (5% mass loss)” value is 368 °C, the “T 10 (10% mass loss)” value came out at 388 °C, the “T 50 (50% mass loss)” value came out at 426 °C and the “T onset (decomposition temperature: onset temperature)” value came out at 318 °C. The “TBARS values compared with control” value in data set [4] was “decreased the TBARS values”. The “Antioxidant capacity (DPPH), IC50” value in data set [5] worked out at 34.98 ± 2.23 µg/mL. In addition, the “Reduction in secondary oxidation (TBARS) in comparison with SOcontrol” value in the data set “Lipoperoxidation” was 5 times. In addition, in the data set “Cell viability [6]”, the IC50 at 24 h is above 100 µM, the IC50 at 48 h is above 100 µM and the IC50 at 72 h was above 100 µM.

The record behind these values is paper PMC11250141 (RSC Advances, 2024).
